Hits are enriched below; roughly 2.5% of the tested compounds scored in any of these assays.
SENP8 block-1 = SENP8 (human) protease inhibition. Q96LD8. inhibition, % at 20 µM. recombinant SENP8, Nedd8 substrate fluorescence. 0.64% of 360,000 active; in the data active means inhibition mostly above about 40%, no sharp cut-off; inactive means mostly below about 27%
Target sequence (Q96LD8 whole entry, looked up): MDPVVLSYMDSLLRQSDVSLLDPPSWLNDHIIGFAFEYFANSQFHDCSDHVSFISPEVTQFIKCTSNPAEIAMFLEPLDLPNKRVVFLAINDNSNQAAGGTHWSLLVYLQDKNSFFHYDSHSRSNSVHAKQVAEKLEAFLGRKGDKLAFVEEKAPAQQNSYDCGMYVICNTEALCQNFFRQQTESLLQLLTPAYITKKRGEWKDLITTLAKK
SENP1 FRET inh = blocks the human SENP1 SUMO protease catalytic domain. Q9P0U3. recombinant SENP1 catalytic domain, CyPet-SUMO1-YPet FRET cleavage. inhibition, % at 10 µM. 0.21% of 360,000 active;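 active means inhibition at least 30% at 10 µM, raw YFP signal under a set limit, fluorescence ratio 0.5 to 1.5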;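 further: 0% = enzyme with DMSO and 100% = no enzyme wells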
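Assay system – human recombinant His6-tagged SENP1 catalytic domain enzyme · Input – SENP1 enzyme, 20 pM final · Buffer or medium – Tris pH 8 buffer plus EDTA, NaCl, BME, BSA, NP40, catalase · Schedule – 50 min reaction at room temperature · Technique – FRET read of cyan and yellow fluorescence · Control set – no-enzyme wells low, DMSO-plus-enzyme wells high control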
SENP7 block = inhibitors of human SENP7 protease; Q9BQF6; recombinant SENP7, Z-RLRGG-aminoluciferin luminescence, 40 min; inhibition, % at 5 µM; 1.5% of 330,000 active;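 active means inhibition above about 50% at the single test dose, limit read from the data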;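 further: plate controls were DMSO with enzyme for no effect and no enzyme buffer wells for full effect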
Target sequence (Q9BQF6 706-1050 limits assumed): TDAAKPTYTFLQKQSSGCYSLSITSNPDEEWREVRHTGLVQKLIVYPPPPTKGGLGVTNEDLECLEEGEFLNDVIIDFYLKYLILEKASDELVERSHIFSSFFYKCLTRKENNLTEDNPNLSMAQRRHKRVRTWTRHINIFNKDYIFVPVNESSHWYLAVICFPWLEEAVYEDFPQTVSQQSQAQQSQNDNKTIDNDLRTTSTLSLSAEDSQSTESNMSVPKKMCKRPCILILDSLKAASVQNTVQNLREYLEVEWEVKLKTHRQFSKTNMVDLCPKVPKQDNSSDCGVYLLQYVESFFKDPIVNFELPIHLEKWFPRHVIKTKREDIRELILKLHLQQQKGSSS
SENP6 inh = inhibitors of human SENP6 protease; Q9GZR1; Recombinant SENP6 catalytic domain, aminoluciferin luminescence; inhibition, % at 10 µM; 1.8% of 330,000 active;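 active means inhibition above about 50% at the single tested dose, limit read from the data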;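 further: plate controls were DMSO wells with enzyme for no effect and DMSO wells lacking enzyme for full effect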
SENP8 block-2 = SENP8 protease inhibition. purified SENP8, Z-RLRGG-aminoluciferin cleavage, luminescence. Q96LD8. 1.2% of 330,000 active. inhibition, % at 10 µM. AID 2540; in the data active means inhibition above about 50%
SENP8 inh conf = SENP8 (human) inhibition, single concentration confirmation | shares compounds with SENP8 block-1 | purified SENP8, Nedd8-AMC/pro-Nedd8 cleavage fluorescence, 30 min | inhibition, % at 25 µM | 15% of 1,400 active | AID 624319; in the data active means inhibition mostly above about 39%, no sharp cut-off; inactive means mostly below about 34%
SENP1 inh conf = confirmation of human SENP1 SUMO protease inhibitors. shares compounds with SENP1 FRET inh. recombinant SENP1, CyPet-SUMO1-YPet FRET cleavage. inhibition, % at 10 µM. 34% of 520 active. AID 651678; in the data active means inhibition mostly above about 35%, no sharp cut-off; inactive means mostly below about 32%;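 further: 0% = enzyme with DMSO and 100% = no enzyme control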
SENP1 kin conf = SENP1 (human) inhibition, kinetic confirmation | shares compounds with SENP1 FRET inh | recombinant SENP1, CyPet-SUMO1-YPet FRET kinetic cleavage | inhibition, % at 10 µM | 26% of 520 active; in the data active means inhibition mostly above about 32%, no sharp cut-off; inactive means mostly below about 29%;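 further: 0% = DMSO with enzyme and 100% = no enzyme substrate only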
The depositor's hits bear a star; x = not tested or not shown.

SMILES	SENP8 block-1	SENP1 FRET inh	SENP7 block	SENP6 inh	SENP8 block-2	SENP8 inh conf	others
CC(C)c1noc2ncc(C(=O)c3cc(Cl)cc(Cl)c3O)cc12	46*	18	2	-3	-6	18
O=C(NC(=S)Nc1cccc2c(O)cccc12)c1ccccc1[N+](=O)[O-]	47*	-1	6	48	35	15
COc1ccc(CCNC(=O)CCC(=O)N2CCN(S(=O)(=O)c3ccc(Cl)cc3)CC2)cc1OC	44*	1	-5	-17	2	8
CCSc1nnc(NC(NC(=O)c2ccco2)(C(F)(F)F)C(F)(F)F)s1	41*	0	-1	11	3	28
Cc1ccccc1S(=O)(=O)N1C(c2ccc(Cl)cc2)CC=C(C(=O)O)C1c1cccc(Cl)c1 (centres undefined)	11	1	x	x	x	x
CC(C)(C)c1ccc(C(=O)Nc2ccc(Cl)cc2)cc1	5	1	10	7	7	x
CCCOc1ccc(NC(=O)CC2Nc3ccccc3NC2=O)cc1 (centres undefined)	-15	-79	-4	-2	-10	x
COc1ccc(C(=O)/C=C/c2ccc(C)cc2)c(OC(=O)c2ccc([N+](=O)[O-])cc2)c1	43*	2	-12	27	10	-1
O=C(/C=C/c1cccs1)c1ccc([N+](=O)[O-])cc1	50*	1	-5	-10	-7	8
C[C@@H](OC(=O)c1[nH]cnc1C(=O)N1CCc2ccccc2C1)c1ccccc1	52*	-1	4	6	6	86*
COc1ccc(NC(=O)NNC(=O)c2ccc3ccccc3c2)cc1OC	10	-1	-2	-14	-13	x
CCOc1ccc(/C=C/C(=O)Nc2ccc(OC)cc2[N+](=O)[O-])cc1	41*	70*	5	-7	0	5	SENP1 inh conf=52*;SENP1 kin conf=34*
Cn1cnc2c(=O)[nH]cc([N+](=O)[O-])c21	84*	-1	12	9	4	59*
O=C(Cc1ccc([N+](=O)[O-])cc1)N/N=C/c1ccc([N+](=O)[O-])o1	34	2	11	25	3	x
Cc1cc(NC(=O)CCC(=O)N(Cc2ccco2)C(C(=O)NC2CCCC2)c2ccccc2C)no1 (centres undefined)	60*	-4	-5	-18	-5	27
Cc1cccc(C)c1NC(=O)CNC(=O)c1ccc2ccccc2n1	5	-3	-3	-10	6	x
COc1cc2cc(C(=O)N3CCOCC3)cc(-c3ccc(C)cc3)c2cc1OC	1	1	7	-18	2	x
CCOC(=O)c1nn(-c2ccccc2)c(=O)c2c(NC(C)=O)scc12	-109	-4	-5	-14	6	x
COc1ccc(C(=O)CSc2nnc(C(CO)NC(=O)c3ccc(OC)cc3)n2C)cc1 (centres undefined)	73*	1	7	-5	1	13
Cc1cc(O)c(C(C)C)cc1N=Cc1ccc([N+](=O)[O-])cc1	95*	2	x	x	x	11
O=c1cc(-c2ccccc2)[nH]n1-c1ccccc1	-216	-1	x	x	x	x
CCNC(=O)C1(C)CCCN(C(=O)c2ccnc(Cl)c2)C1 (centres undefined)	3	2	x	x	x	x
COc1ccc2c(c1)C(=O)N(c1ccccc1)C(=O)C2	5	40	14	-2	4	x
CC1(C)[N+]([O-])=C2C(=[N+]([O-])C1(C)C)c1ccccc1/C2=N\O	48*	1	-6	-20	-4	17
CCNc1nc(NCC)nc(OCC(=O)O)n1	46*	0	3	-15	1	21
SMILES	SENP8 block-1	SENP1 FRET inh	SENP7 block	SENP6 inh	SENP8 block-2	SENP8 inh conf	others
O=C1c2ccccc2-c2onc3ccc(Oc4ccccc4)c1c23	29	77	7	38	20	x
Cc1cc(C)n(-c2cc(N3CCN(C(=O)c4ccccc4C)CC3)ccc2[N+](=O)[O-])n1	53*	1	-4	-20	1	23
Nc1cc([N+](=O)[O-])cc2oc(-c3ccccc3)cc12	36*	34*	13	20	-4	19
Cn1cnc([N+](=O)[O-])c1Cl	22	-1	1	-21	3	x
C#CCOC(=O)Nc1ccc(OCC(F)(F)F)nc1	9	0	4	6	-8	x
Cc1ccc(/C=C/C(=O)c2ccc(O)cc2)cc1	42*	1	59*	86*	63*	1
C[N+]1(C)CCC(=C2c3ccccc3CC(=O)c3sccc32)CC1	75*	-3	14	36	3	56*
NC(=O)c1c(-c2ccccc2)oc2ccc(O)cc12	-132	0	-4	-6	-1	x
CC(C)C(=O)Nc1ccc(C(=O)NNC(=S)NC(=O)c2ccco2)cc1	8	1	5	-7	0	x
CCOC(=O)C1=C(C)NC(=O)NC1c1ccc(OC)c(Cl)c1 (centres undefined)	9	1	-5	-16	-8	x
Cc1ccc(/C=N/n2nnnc2N)o1	42*	-1	-4	8	6	1
COc1cccc(OC)c1C(=O)NC(=S)N1CCCCC1c1cccnc1 (centres undefined)	52*	1	2	11	0	16
Cc1ccc(Cl)cc1NC(=O)C(=O)N/N=C/c1ccc2c(c1)OCO2	-144	0	-6	-15	-11	x
CCOC(=O)[C@]12CCC=C1N(Cc1ccco1)C(=O)[C@H](CC(=O)NCCCOC)C2	1	-5	x	x	x	x
CCOC(=O)/C(C#N)=C\C=C1C=CN(C)C=C1	52*	-17	11	9	2	36
O=[N+]([O-])c1ccc(N2CCN(S(=O)(=O)c3ccccc3)CC2)cc1NCc1cccnc1	50*	6	-6	0	-4	14
CCC(=O)NC(c1ccc(C)cc1)c1cc(Cl)c2cccnc2c1O (centres undefined)	18	10	-5	-24	-22	x
Cc1ccc(S(=O)(=O)Nc2ccc(=O)n(Cc3ccc(Cl)c(Cl)c3)c2)cc1	-46	-61	-1	5	9	x
COc1ccccc1/C=N/N1C(=O)c2cccc3cccc(c23)C1=O	10	2	-4	-15	-1	x
COc1cc(CC(=O)OCC(=O)Nc2cc([N+](=O)[O-])ccc2Cl)cc(OC)c1OC	40*	-1	8	-6	-1	8
O=c1c(N2CCOCC2)nsnc1N1CCOCC1	49*	2	1	4	-6	25

Compound activity as filed in PubChem BioAssay.
